≈ marks a conversion by molar mass, not a printed value. Calls of active or inactive are those of the source. The calls are words filed in the database; no cut-off is given here.
What was measured:
[1] = test system: Mycobacterium intracellulare; test: Antimicrobial activity against Mycobacterium intracellular; assay type: functional, organism-based
Method in brief: (§1)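 Samples in DMSO serially diluted in 0.9% saline, tested in duplicate; inocula set against 0.5 McFarland standard (absorbance 630 nm) and diluted in broth to recommended levels. Growth, solvent and media controls included. Read at 630 nm, or fluorescence 544ex/590em for M. intracellulare (modified Alamar Blue), before and after incubation; IC50 from percent growth versus concentration.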

Aspergillus fumigatus = test: Antifungal activity against Aspergillus fumigatus; assay type: functional, organism-based; method in brief: as §1
Leishmania donovani [2] = test: Antileishmanial activity against Leishmania donovani promastigotes after 48 hrs by Alamar blue assay; assay type: functional, organism-based
Method in brief: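 L. donovani promastigotes grown in RPMI 1640 + 10% fetal calf serum at 26 °C; 3-day culture diluted to 5 × 10^5/mL, drug dilutions made directly in suspension, 48 h at 26 °C. Alamar blue fluorescence 544 nm ex/590 nm em; IC50 and IC90 from percent growth vs concentration curves.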

Vero [3] = test: Cytotoxicity against Vero cells up to 23.8 ug/mL by neutral red assay; assay type: cell-based; conditions: chlorocebus sabaeus
LLC-PK1 [4] = test: Cytotoxicity against LLC-PK1 cells up to 23.8 ug/mL by neutral red assay; assay type: cell-based, Sus scrofa; conditions: pig
Vero [5] = test: Cytotoxicity against Vero cells by neutral red assay; assay type: cell-based; conditions: chlorocebus sabaeus
Method in brief: (§2)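 Cells seeded 25,000/well, grown 24 h, then exposed to samples 48 h; viable cells quantified by neutral red uptake. IC50 taken from logarithmic plots of growth inhibition versus concentration; DMSO vehicle control.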

LLC-PK1 [6] = test: Cytotoxicity against LLC-PK1 cells by neutral red assay; assay type: cell-based; conditions: Sus scrofa; method in brief: as §2
Leishmania donovani [7] = test: Antileishmanial activity against Leishmania donovani promastigotes after 48 hrs at 40 ug/mL by Alamar blue assay; assay type: functional, organism-based
Plasmodium falciparum [8] = test: Antimalarial activity against Plasmodium falciparum D6; assay type: functional, organism-based
Method in brief: (§3)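 P. falciparum-infected erythrocytes at 2% parasitemia, 2% hematocrit in RPMI 1640 with 10% human serum and 60 µg/mL amikacin, exposed to serial dilutions 72 h at 37 °C under 90% N2/5% O2/5% CO2. Parasite LDH measured with Malstat reagent then NBT/PES, stopped with 5% acetic acid, A650; IC50 from dose–response. DMSO 0.25% vehicle.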

Cryptococcus neoformans [9] = test: Antifungal activity against Cryptococcus neoformans at 20 ug/mL; assay type: functional, organism-based
Plasmodium falciparum [10] = test: Antimalarial activity against Plasmodium falciparum W2; assay type: functional, organism-based; method in brief: as §3
Candida albicans [11] = test: Antifungal activity against Candida albicans at 20 ug/mL; assay type: functional, organism-based
Vero [12] = test: Cytotoxicity against Vero cells up to 4.76 ug/mL by neutral red assay; assay type: cell-based; conditions: chlorocebus sabaeus
Staphylococcus aureus = test: Antibacterial activity against methicillin-resistant Staphylococcus aureus at 20 ug/mL; assay type: functional, organism-based
Method in brief: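 Samples in DMSO, serially diluted in 0.9% saline, tested in duplicate. Inoculum set against the 0.5 McFarland standard by absorbance at 630 nm, then diluted in broth. Growth, solvent and media controls included. Absorbance read at 630 nm before and after incubation. IC50 taken from percent growth versus concentration. Inactivity was scored at 20 µg/mL.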

LLC-PK1 [13] = test: Cytotoxicity against LLC-PK1 cells up to 4.76 ug/mL by neutral red assay; assay type: cell-based, Sus scrofa; conditions: pig
Cryptococcus neoformans [14] = test: Antifungal activity against Cryptococcus neoformans; assay type: functional, organism-based; method in brief: as §1
Candida albicans [15] = test: Antifungal activity against Candida albicans; assay type: functional, organism-based; method in brief: as §1

## O=C(O)c1cn(C2CC2)c2cc(N3CCNCC3)c(F)cc2c1=O
[1]
  Activity: inactive
Aspergillus fumigatus
  Activity: inactive

## C=CCOc1cc(O)c(C(=O)CC(C)C)c(O)c1C(=O)CC(C)C
Leishmania donovani [2]
  IC50: 14 µg/mL (≈ 41.9 µM)
  IC90: 36 µg/mL (≈ 108 µM)
Vero [3]
  Activity: Not Active
LLC-PK1 [4]
  Activity: Not Active

## COc1cccc2c1C(=O)c1c(O)c3c(c(O)c1C2=O)C[C@@](O)(C(=O)CO)C[C@@H]3O[C@H]1C[C@H](N)[C@H](O)[C@H](C)O1
[1]
  Activity: inactive
Aspergillus fumigatus
  Activity: inactive

## C=CCOc1cc(O)c(C(=O)CC(C)C)c(O)c1C=O
Leishmania donovani [2]
  IC50: 5.3 µg/mL (≈ 19 µM)
  IC90: 31 µg/mL (≈ 111 µM)
Vero [5]
  IC50: 17 µg/mL (≈ 61.1 µM)
LLC-PK1 [6]
  IC50: 9 µg/mL (≈ 32.3 µM)

## Cc1c(O)c(C=O)c(O)c(C=O)c1O
[1]
  Activity: inactive
Aspergillus fumigatus
  Activity: inactive
Leishmania donovani [7]
  Activity: inactive
Plasmodium falciparum [8]
  Activity: inactive
Cryptococcus neoformans [9]
  Activity: inactive
Plasmodium falciparum [10]
  Activity: inactive
Candida albicans [11]
  Activity: inactive
Vero [12]
  Activity: Not Active
Staphylococcus aureus
  Activity: inactive
LLC-PK1 [13]
  Activity: Not Active

## C[C@@H]1CC[C@H]2[C@@H](C)C(=O)O[C@@H]3O[C@@]4(C)CC[C@@H]1[C@]32OO4
[1]
  Activity: inactive
Aspergillus fumigatus
  Activity: inactive

## CC(C)=CCc1c(O)c(C=O)c(O)c(C(=O)/C(C)=C/O)c1O
[1]
  Activity: inactive
Aspergillus fumigatus
  Activity: inactive
Plasmodium falciparum [8]
  Activity: inactive
Leishmania donovani [2]
  IC90: > 40 µg/mL
Cryptococcus neoformans [9]
  Activity: inactive
Plasmodium falciparum [10]
  Activity: inactive
Candida albicans [11]
  Activity: inactive
Vero [5]
  IC50: 19 µg/mL (≈ 62 µM)
Staphylococcus aureus
  Activity: inactive
LLC-PK1 [6]
  IC50: 14.5 µg/mL (≈ 47.3 µM)

## CC(=O)c1c(O)cc(OCCC(C)C)c(C=O)c1O
Leishmania donovani [2]
  IC50: 7.8 µg/mL (≈ 29.3 µM)
  IC90: > 40 µg/mL
Vero [3]
  Activity: Not Active
LLC-PK1 [4]
  Activity: Not Active

## N=C(N)c1ccc(OCCCCCOc2ccc(C(=N)N)cc2)cc1 [PENTAMIDINE]
[1]
  Activity: inactive
Aspergillus fumigatus
  Activity: inactive
Leishmania donovani [2]
  IC50: 1.5 µg/mL (≈ 4.41 µM)
  IC90: 4.9 µg/mL (≈ 14.4 µM)

## CC(C)CCOc1cc(O)c(C(=O)CC(C)C)c(O)c1C(=O)CC(C)C
Leishmania donovani [2]
  IC50: 24 µg/mL (≈ 65.8 µM)
  IC90: > 40 µg/mL
Vero [3]
  Activity: Not Active
LLC-PK1 [4]
  Activity: Not Active

## CC(=O)c1c(O)cc(O)c(C=O)c1O
[1]
  Activity: inactive
Aspergillus fumigatus
  Activity: inactive
Leishmania donovani [7]
  Activity: inactive
Plasmodium falciparum [8]
  Activity: inactive
Cryptococcus neoformans [9]
  Activity: inactive
Plasmodium falciparum [10]
  Activity: inactive
Candida albicans [11]
  Activity: inactive
Vero [5]
  IC50: 17.5 µg/mL (≈ 89.2 µM)
Staphylococcus aureus
  Activity: inactive
LLC-PK1 [6]
  IC50: 10 µg/mL (≈ 51 µM)

## C/C(=C\O)C(=O)c1c(O)cc(O)c(C=O)c1O
[1]
  Activity: inactive
Cryptococcus neoformans [14]
  IC50: 2.5 µg/mL (≈ 10.5 µM)
Aspergillus fumigatus
  Activity: inactive
Plasmodium falciparum [8]
  Activity: inactive
Leishmania donovani [2]
  IC50: 29 µg/mL (≈ 122 µM)
  IC90: > 40 µg/mL
Vero [3]
  Activity: Not Active
Plasmodium falciparum [10]
  Activity: inactive
LLC-PK1 [4]
  Activity: Not Active
Staphylococcus aureus
  Activity: inactive
Candida albicans [15]
  IC50: 2 µg/mL (≈ 8.4 µM)

## CCN(CC)CCCC(C)Nc1ccnc2cc(Cl)ccc12 (stereo not given)
[1]
  Activity: inactive
Aspergillus fumigatus
  Activity: inactive

## CCC(=O)c1c(O)c(C)c(O)c(C=O)c1O
[1]
  Activity: inactive
Cryptococcus neoformans [14]
  IC50: 20 µg/mL (≈ 89.2 µM)
Aspergillus fumigatus
  Activity: inactive
Leishmania donovani [7]
  Activity: inactive
Plasmodium falciparum [8]
  Activity: inactive
Plasmodium falciparum [10]
  Activity: inactive
Vero [12]
  Activity: Not Active
Staphylococcus aureus
  Activity: inactive
LLC-PK1 [13]
  Activity: Not Active
Candida albicans [15]
  IC50: 5 µg/mL (≈ 22.3 µM)

## CC(C)CCOc1cc(O)c(CCC(C)C)c(O)c1C=O
Leishmania donovani [2]
  IC50: 10 µg/mL (≈ 34 µM)
  IC90: 36 µg/mL (≈ 122 µM)
Vero [5]
  IC50: 4.6 µg/mL (≈ 15.6 µM)
LLC-PK1 [6]
  IC50: 11.5 µg/mL (≈ 39.1 µM)

## CC(C)CCOc1cc(O)c(C(=O)CC(C)C)c(O)c1C=O
Leishmania donovani [2]
  IC50: 4.2 µg/mL (≈ 13.6 µM)
  IC90: > 40 µg/mL
Vero [3]
  Activity: Not Active
LLC-PK1 [4]
  Activity: Not Active

## CCC(=O)c1c(O)cc(O)c(C=O)c1O
[1]
  Activity: inactive
Cryptococcus neoformans [14]
  IC50: 15 µg/mL (≈ 71.4 µM)
Aspergillus fumigatus
  Activity: inactive
Leishmania donovani [7]
  Activity: inactive
Plasmodium falciparum [8]
  Activity: inactive
Plasmodium falciparum [10]
  Activity: inactive
Candida albicans [11]
  Activity: inactive
Vero [5]
  IC50: 18 µg/mL (≈ 85.6 µM)
Staphylococcus aureus
  Activity: inactive
LLC-PK1 [6]
  IC50: 11 µg/mL (≈ 52.3 µM)

## CC(=O)c1c(O)cc(O)c(C(C)=O)c1O
[1]
  Activity: inactive
Aspergillus fumigatus
  Activity: inactive
Plasmodium falciparum [8]
  Activity: inactive
Leishmania donovani [2]
  IC50: 27 µg/mL (≈ 128 µM)
  IC90: > 40 µg/mL
Cryptococcus neoformans [9]
  Activity: inactive
Plasmodium falciparum [10]
  Activity: inactive
Candida albicans [11]
  Activity: inactive
Vero [5]
  IC50: 12 µg/mL (≈ 57.1 µM)
Staphylococcus aureus
  Activity: inactive
LLC-PK1 [6]
  IC50: 11 µg/mL (≈ 52.3 µM)

## CC(C)CC(=O)c1c(O)cc(O)c(C=O)c1O
[1]
  Activity: inactive
Aspergillus fumigatus
  Activity: inactive
Plasmodium falciparum [8]
  Activity: inactive
Leishmania donovani [2]
  IC50: 27 µg/mL (≈ 113 µM)
  IC90: 40 µg/mL (≈ 168 µM)
Cryptococcus neoformans [9]
  Activity: inactive
Plasmodium falciparum [10]
  Activity: inactive
Candida albicans [11]
  Activity: inactive
Vero [5]
  IC50: 14 µg/mL (≈ 58.8 µM)
Staphylococcus aureus
  Activity: inactive
LLC-PK1 [6]
  IC50: 9.5 µg/mL (≈ 39.9 µM)

## CC(=O)c1c(O)cc(OCCC(C)C)c(C(C)=O)c1O
Leishmania donovani [2]
  IC50: 40 µg/mL (≈ 143 µM)
  IC90: > 40 µg/mL
Vero [3]
  Activity: Not Active
LLC-PK1 [4]
  Activity: Not Active

## CC(C)CCc1c(O)c(C=O)c(O)c(C=O)c1O
[1]
  Activity: inactive
Aspergillus fumigatus
  Activity: inactive
Leishmania donovani [7]
  Activity: inactive
Plasmodium falciparum [8]
  Activity: inactive
Cryptococcus neoformans [9]
  Activity: inactive
Plasmodium falciparum [10]
  Activity: inactive
Candida albicans [11]
  Activity: inactive
Vero [12]
  Activity: Not Active
Staphylococcus aureus
  Activity: inactive
LLC-PK1 [13]
  Activity: Not Active

## CC(=O)c1c(O)c(C)c(O)c(C=O)c1O
[1]
  Activity: inactive
Aspergillus fumigatus
  Activity: inactive
Leishmania donovani [7]
  Activity: inactive
Plasmodium falciparum [8]
  Activity: inactive
Cryptococcus neoformans [9]
  Activity: inactive
Plasmodium falciparum [10]
  Activity: inactive
Vero [12]
  Activity: Not Active
Staphylococcus aureus
  Activity: inactive
LLC-PK1 [13]
  Activity: Not Active
Candida albicans [15]
  IC50: 15 µg/mL (≈ 71.4 µM)

## C=CCOc1cc(O)c(C(C)=O)c(O)c1C=O
Leishmania donovani [7]
  Activity: inactive
Vero [3]
  Activity: Not Active
LLC-PK1 [4]
  Activity: Not Active

## C=CCOc1cc(O)c(C(C)=O)c(O)c1C(C)=O
Leishmania donovani [7]
  Activity: inactive
Vero [3]
  Activity: Not Active
LLC-PK1 [4]
  Activity: Not Active

## C[C@@H]1[C@H](O)[C@@H](C)/C=C/C=C/C=C/C=C/C=C/C=C/C=C/[C@H](O[C@@H]2O[C@H](C)[C@@H](O)[C@H](N)[C@@H]2O)C[C@@H]2O[C@](O)(C[C@@H](O)C[C@@H](O)[C@H](O)CC[C@@H](O)C[C@@H](O)CC(=O)O[C@H]1C)C[C@H](O)[C@H]2C(=O)O [AMPHOTERICIN B]
[1]
  Activity: inactive
Cryptococcus neoformans [14]
  IC50: 0.7 µg/mL (≈ 0.758 µM)
Aspergillus fumigatus
  Activity: inactive
Leishmania donovani [2]
  IC50: 0.32 µg/mL (≈ 0.346 µM)
  IC90: 0.9 µg/mL (≈ 0.974 µM)
Candida albicans [15]
  IC50: 0.3 µg/mL (≈ 0.325 µM)

— ChEMBL document CHEMBL1144532, “Antiprotozoal and antimicrobial activities of O-alkylated and formylated acylphloroglucinols” (Bioorg Med Chem, 2007)
